Experimental data from ChEMBL document CHEMBL4680108, “Ancistrolikokine E, a 5,8'-Coupled Naphthylisoquinoline Alkaloid, Eliminates the Tolerance of Cancer Cells to Nutrition Starvation by Inhibition of the Akt/mTOR/Autophagy Signaling Pathway” (2018).
Active and inactive are the calls of the source. No cut-off for these calls is given here.

Legend:
PANC-1 [1] = assay: Inhibition of Akt/mTOR signaling pathway in human PANC-1 cells cultured in nutrient-deprived medium assessed as decrease in total Akt level at 20 uM measured after 6 hrs by Western blot analysis relative to control; type: cell-based
How it was run: (§1)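 Western blot of PANC-1 cells exposed to compound at different concentrations for 6 h in NDM or DMEM. Probed for total and phosphorylated Akt and mTOR and for GβL. Band levels compared with untreated control cells in NDM.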

PANC-1 [2] = assay: Inhibition of Akt/mTOR signaling pathway in human PANC-1 cells cultured in nutrient-deprived medium assessed as decrease in phosphorylated Akt level at S473 residue at 20 uM measured after 6 hrs by Western blot analysis relative to control; type: cell-based; how it was run: as §1
PANC-1 [3] = assay: Anticancer activity against human PANC-1 cells assessed as inhibition of cell motility at 10 uM measured within 90 mins by digital cell imaging analysis; type: functional, cell-based; settings: time min <=90
How it was run: (§2)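 PANC-1 cells (3 × 10^6) in 35 mm dishes in nutrient-deprived medium (NDM), treated with 10 μM; kept in a stage-top incubator at 37 °C, 5% CO2. Phase-contrast images taken every 10 min for 24 h (145 frames, 20× objective). Untreated cells in NDM served as control.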

PANC-1 [4] = assay: Inhibition of autophagy in human PANC-1 cells cultured in nutrient-deprived medium assessed as inhibition of Beclin-1 expression after 6 hrs by Western blot analysis; type: functional, cell-based; settings: dose 2.5-40 µM
PANC-1 [5] = assay: Inhibition of autophagy in human PANC-1 cells cultured in nutrient-deprived medium assessed as inhibition of Atg5 expression after 6 hrs by Western blot analysis; type: functional, cell-based; settings: dose 2.5-40 µM
PANC-1 [6] = assay: Induction of necrosis in human PANC-1 cells cultured in nutrient-deprived medium assessed as leakage of cellular contents in to the medium at 5 uM measured after 24 hrs by ethidium bromide/acridine orange staining based phase contrast microscopy; type: functional, cell-based
How it was run: (§3)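 PANC-1 cells (2 × 10^5/well) attached in DMEM for 24 h, washed twice with PBS, then treated in NDM (1.25, 2.5, 5 μM; control in NDM alone) for 24 h. Stained with ethidium bromide/acridine orange and imaged in phase-contrast and red/green fluorescence modes (20× objective).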

PANC-1 [7] = assay: Inhibition of autophagy in human PANC-1 cells cultured in nutrient-deprived medium assessed as inhibition of LC3-1 expression at 40 uM after 6 hrs in presence of chloroquine by Western blot analysis; type: functional, cell-based
PANC-1 [8] = assay: Inhibition of Akt/mTOR signaling pathway in human PANC-1 cells cultured in nutrient-deprived medium assessed as decrease in total Akt level at 40 uM measured after 6 hrs by Western blot analysis relative to control; type: cell-based; how it was run: as §1
PANC-1 [9] = assay: Inhibition of autophagy in human PANC-1 cells cultured in nutrient-deprived medium assessed as inhibition of Atg12 expression after 6 hrs by Western blot analysis; type: functional, cell-based; settings: dose 2.5-40 µM
PANC-1 [10] = assay: Inhibition of autophagy in human PANC-1 cells cultured in nutrient-deprived medium assessed as inhibition of LC3-1 expression after 6 hrs by Western blot analysis; type: functional, cell-based; settings: dose 2.5-40 µM
PANC-1 [11] = assay: Induction of apoptosis in human PANC-1 cells cultured in nutrient-deprived medium assessed as inhibition of Bcl-xl measured after 6 hrs by Western blot analysis; type: functional, cell-based; settings: dose 2.5-40 µM
How it was run: (§4)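 PANC-1 cells in NDM or DMEM exposed to compound at different concentrations for 6 h, then immunoblotted for Bcl-2, Bcl-xL and caspase-3.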

PANC-1 [12] = assay: Inhibition of autophagy in human PANC-1 cells cultured in nutrient-deprived medium assessed as inhibition of LC3-2 expression at 40 uM after 6 hrs in presence of chloroquine by Western blot analysis relative to control; type: functional, cell-based
PANC-1 [13] = assay: Inhibition of Akt/mTOR signaling pathway in human PANC-1 cells cultured in nutrient-deprived medium assessed as decrease in phosphorylated Akt level at S473 residue measured after 6 hrs by Western blot analysis; type: cell-based; settings: dose 2.5-40 µM; how it was run: as §1
PANC-1 [14] = assay: Anti-austerity activity against nutrient-deprived human PANC-1 cells assessed as cell death incubated for 24 hrs by WST-8 assay; type: functional
How it was run: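 Human PANC-1 pancreatic cancer cells tested in parallel in nutrient-deprived medium (NDM) and in nutrient-rich DMEM. PC50 is the concentration that kills 50% of cells in NDM without toxicity in DMEM.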

PANC-1 [15] = assay: Inhibition of Akt/mTOR signaling pathway in human PANC-1 cells cultured in nutrient-deprived medium assessed as decrease in total mTOR level at 40 uM measured after 6 hrs by Western blot analysis relative to control; type: cell-based; how it was run: as §1
PANC-1 [16] = assay: Inhibition of colony formation in human PANC-1 cells at 2.5 uM cultured in nutrient rich DMEM medium measured after 24 hrs by crystal violet staining based assay relative to control; type: functional
How it was run: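 PANC-1 cells (5 × 10^2/well) attached in DMEM for 24 h, then exposed to 0, 2.5, 5 or 10 μM in DMEM for 24 h (triplicate). Washed, grown in fresh compound-free DMEM for 12 days, fixed in 4% formaldehyde and stained with crystal violet for 10 min. Colony area measured as a percentage of well area.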

PANC-1 [17] = assay: Inhibition of Akt/mTOR signaling pathway in human PANC-1 cells cultured in nutrient-deprived medium assessed as decrease in total mTOR level measured after 6 hrs by Western blot analysis; type: cell-based; settings: dose 2.5-40 µM; how it was run: as §1
PANC-1 [18] = assay: Inhibition of autophagy in human PANC-1 cells cultured in nutrient-deprived medium assessed as inhibition of LC3-2 expression at 40 uM after 6 hrs in presence of chloroquine by Western blot analysis; type: functional, cell-based
PANC-1 [19] = assay: Induction of apoptosis in human PANC-1 cells cultured in nutrient-deprived medium assessed as inhibition of caspase-3 measured after 6 hrs by Western blot analysis; type: functional, cell-based; settings: dose 2.5-40 µM; how it was run: as §4
PANC-1 [20] = assay: Anticancer activity against human PANC-1 cells assessed as cell death at 10 uM measured after 13 hrs by digital cell imaging analysis; type: functional, cell-based; how it was run: as §2
PANC-1 [21] = assay: Inhibition of Akt/mTOR signaling pathway in human PANC-1 cells cultured in nutrient-deprived medium assessed as decrease in phosphorylated Akt level at S473 residue at 40 uM measured after 6 hrs by Western blot analysis relative to control; type: cell-based; how it was run: as §1
PANC-1 [22] = assay: Induction of morphological changes in human PANC-1 cells cultured in nutrient-deprived medium assessed as cell death measured after 24 hrs by ethidium bromide/acridine orange staining based phase contrast microscopy; type: functional; settings: dose 1.25-5 µM; how it was run: as §3

Question: What does the source list for `COc1cc(OC)c(-c2ccc(O)c3c(OC)cc(C)cc23)c2c1C(C)=N[C@H](C)C2`?
Answer: inhibition (PANC-1 [1]): 48%; inhibition (PANC-1 [2]): 65%; inhibition (PANC-1 [3]): Active; inhibition (PANC-1 [4]): Dose-dependent effect; inhibition (PANC-1 [5]): Dose-dependent effect; Activity (PANC-1 [6]): Active; inhibition (PANC-1 [7]): Active; inhibition (PANC-1 [8]): 86%; inhibition (PANC-1 [9]): Dose-dependent effect; inhibition (PANC-1 [10]): Dose-dependent effect; inhibition (PANC-1 [11]): Active; inhibition (PANC-1 [12]): Active; inhibition (PANC-1 [13]): Dose-dependent effect; Activity (PANC-1 [14]): Dose-dependent effect; PC50 (PANC-1 [14]): 2.5 µM; inhibition (PANC-1 [15]): 100%; inhibition at 2.5 µM (PANC-1 [16]): ≤ 90%; inhibition (PANC-1 [17]): Dose-dependent effect; inhibition (PANC-1 [18]): Active; inhibition (PANC-1 [19]): Active; Activity (PANC-1 [20]): Active; inhibition (PANC-1 [21]): 99%; Activity (PANC-1 [22]): Dose-dependent effect
